# Source: PubChem
# Compounds with a hit are over-represented: about 2.6% of the library has one in this group of screens.
# OXTR ag: human OXTR agonists, primary screen, fluorescence, CHO-OTR cells, Fluo-8 calcium. Oxytocin receptor (Homo sapiens), P30559. Fluo-8 calcium fluorescence; normalized: DMSO 0%, oxytocin 100%. activation, % at 3 µM. 320,000 tested, 0.32% active. AID 2435, 2010;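 active = activation above the mean of all tested compounds plus 3 SD, cutoff set per screening run, cut at about 20% in these data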;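 note: peak over basal fluorescence ratio from a 100 s FLIPR kinetic read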
# V1R ag counter: agonists of human V1a receptor, primary screen, counter-screen for OXTR agonist project, fluorescence, CHO-V1R cells | Vasopressin V1a receptor (Homo sapiens), P37288 | Fluo-8 calcium fluorescence, agonist mode; 0% DMSO, 100% 3 nM vasopressin | activation, % at 3 µM | 320,000 tested, 0.25% active | AID 2797, 2010;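 active = activation above the mean activation of all tested compounds plus 3 SD, per screening run, cut at about 20% in these data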;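 note: signal is peak over basal fluorescence ratio across a 100 second FLIPR read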
# OX1R antag-1: antagonists of human orexin 1 receptor (OX1R); Orexin/Hypocretin receptor type 1 (Homo sapiens), O43613; OX1R-expressing cells, FRET antagonist read-out; 330,000 tested, 1.8% active; inhibition, % at 6.6 µM; in the data active = inhibition mostly above about 38%, no sharp cut-off; inactive = mostly below about 40%;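 note: 0% = agonist challenge alone and 100% = reference antagonist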
# Target sequence (O43613 whole entry, looked up): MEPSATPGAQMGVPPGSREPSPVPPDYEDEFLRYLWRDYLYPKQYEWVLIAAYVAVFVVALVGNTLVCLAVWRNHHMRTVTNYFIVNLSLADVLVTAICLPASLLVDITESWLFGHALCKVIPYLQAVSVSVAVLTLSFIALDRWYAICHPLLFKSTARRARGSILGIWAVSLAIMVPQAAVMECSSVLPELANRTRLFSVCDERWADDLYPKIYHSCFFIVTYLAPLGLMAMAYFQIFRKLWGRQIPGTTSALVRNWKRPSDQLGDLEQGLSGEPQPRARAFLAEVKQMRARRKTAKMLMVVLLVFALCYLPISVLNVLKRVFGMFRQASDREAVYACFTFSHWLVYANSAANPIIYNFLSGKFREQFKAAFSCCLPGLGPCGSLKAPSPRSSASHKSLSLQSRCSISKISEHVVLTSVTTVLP
# CHO parental Ca: ATP-evoked calcium signal inhibitors, parental CHO, primary screen, counter-screen for OX1R antagonist project, cell-based, fluorescence, Fluo-8 calcium dye; AID 463079, 2010; 330,000 tested, 0.63% active; inhibition, % at 5.6 µM; parental CHO-K1, ATP-induced calcium, Fluo-8 fluorescence;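 active = inhibition above that plate's mean sample inhibition plus 3 SD, cut at about 26% in these data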;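 note: 0% = ATP-challenged DMSO wells and 100% = DMSO wells without ATP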
#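 Test system: parental CHO cells; detection: calcium-sensitive Fluo-8 fluorescence; evaluation: percent inhibition of calcium signal; also added: ATP as calcium-mobilizing challenge; repeats: one well per compound; control set: ATP-challenged DMSO wells low, unchallenged DMSO wells high; compound: single nominal dose of 5.6 µM per compound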
# OXTR potentiate: human OXTR potentiators, primary screen, fluorescence, CHO-OTR cells, Fluo-8 calcium; activation, % at 3 µM; AID 2445, 2010; Oxytocin receptor (Homo sapiens), P30559; 320,000 tested, 0.061% active; Fluo-8 calcium fluorescence, potentiator mode; 0% = oxytocin EC15, 100% = EC100;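 active = activation above that plate's cutoff, the mean activation of tested compounds plus 3 SD, cut at about 6.6% in these data, passing the limit was not always enough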;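 note: 100% uses oxytocin at 75 nM as the full agonist control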
#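 Dosing: Single dose, 3.0 µM nominal final compound concentration | Material: Human OTR in CHO cells | Technique: Kinetic Fluo-8 calcium fluorescence | Benchmarks: EC15 oxytocin alone as 0%, 75 nM oxytocin as 100% | Probe or stimulus: Oxytocin at about EC15, sub-maximal agonist stimulus | Incubation: Compound 6 min at room temperature before oxytocin, 100 s read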
# OX1R antag-2: OX1R (HCRTR1) antagonists, primary screen, fluorescence, CHO/OX1R cells, Fluo-8 calcium, orexin A. Orexin/Hypocretin receptor type 1 (Homo sapiens), O43613. Fluo-8 calcium fluorescence. inhibition, % at 5 µM. 330,000 tested, 0.43% active. AID 434989, 2010;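 active = inhibition above its plate's threshold, mean inhibition of all tested compounds on the plate plus 3 SD, cut at about 37% in these data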;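 note: 0% = orexin A challenge wells and 100% = SB-334867-A antagonist wells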
# Starred values were filed as active, the others as inactive; x = no result shown.
SMILES,OXTR ag,V1R ag counter,OX1R antag-1,CHO parental Ca,OXTR potentiate,OX1R antag-2
Cc1cc(NC(=O)c2ccc3nccnc3c2)ccc1Br,2,1,48*,-3,-10,12
O=C(O)[C@H](Cc1ccccc1)N1C(=O)c2c(Cl)c(Cl)c(Cl)c(Cl)c2C1=O,-1,0,48,-7,0,-15
CCS(=O)(=O)c1ncc(Cl)c(C(=O)Nc2ccc(S(=O)(=O)N(C)c3ccccc3)cc2)n1,-1,4,46*,52*,-6,51*
O=C1NC(=S)N(C(=O)c2ccc(F)cc2)/C1=C/c1ccccc1,14,17,40,4,-8,16
COC(=O)c1ccc(N2CCN(c3ccccc3)CC2)c(N)c1,0,1,20,3,-14,-9
CN(CC(=O)Nc1ccccc1C(F)(F)F)C(=O)CSc1nnc(-c2ccncc2)n1C,-1,0,7,7,-2,-17
Cc1cc(=O)n(C)c(=O)n1CCCCCCOc1ccc([N+](=O)[O-])cc1,3,4,6,-4,-3,-12
CNC(=S)N/N=C/c1c(Cl)cccc1Cl,-2,-1,21,-4,9,-17
CCN(CC)C(=O)c1ccc(COc2ccc(Cl)c(C)c2)o1,6,7,19,44*,-17,-13
O=C(Nc1nc2n(n1)C(c1ccccc1)C=C(c1ccccc1)N2)c1ccco1 (stereo not given),0,2,50*,-21,-6,-16
Cc1nc2ccccn2c1C(=O)N/N=C/c1ccc([N+](=O)[O-])o1,0,-1,65*,7,-11,-12
Cc1ccccc1NC(=O)C(=O)c1cn(C)c2ccccc12,-2,-2,25,-10,-13,-23
COC(=O)c1sccc1NC(=O)c1ccc(C)s1,-2,3,56*,-31,-9,-4
COc1ccccc1OCc1ccc(C(=O)NCc2cccnc2)o1,-1,0,12,-7,-2,-13
CC(Oc1ccccc1)C(=O)Nc1ccc(C(N)=O)cc1 (stereo not given),0,0,8,-4,-5,10
Cc1n[nH]c(C)c1N1C(=O)c2cccc3c(N4CCCCCC4)ccc(c23)C1=O,146*,150*,14,76*,-24,90*
O=C1C(NS(=O)(=O)c2ccc(Br)cc2)=C(N2CCCCC2)C(=O)c2ccccc21,-3,-1,53*,-29,0,-34
CCCn1c(=O)[nH]c(=O)c2c1nc(-c1cc([N+](=O)[O-])ccc1Cl)n2CCOC,0,0,41*,-21,-7,-24
COc1ccc(-n2c(Cn3nnc4ccccc43)n[nH]c2=S)cc1,0,1,7,-4,0,-8
CCCCOC(=O)Cn1c(=O)n(CC(=O)OCCCC)c2ccccc21,-3,-2,31,-8,-13,-23
COCc1[nH]nc2c1C(c1cc(OC)c(O)c(OC)c1)C(C#N)=C(N)O2 (stereo not given),1,1,76*,-6,1,-6
O=C(c1ccc([N+](=O)[O-])s1)N1CCN(c2ccccn2)CC1,1,1,46*,1,-2,-5
CC(C)NS(=O)(=O)c1ccc(NC(=O)C(C)Oc2ccc(C(=O)c3ccccc3)cc2)cc1 (stereo not given),54*,66*,5,68*,-18,93*
CCN(Cc1ccccc1)C(=O)c1ccc(C)c(S(=O)(=O)N2CCCCC2)c1,-1,0,9,-21,-7,-34
CC1(c2ccc([N+](=O)[O-])cc2)NC(=O)N(CC(=O)c2ccc3c(c2)OCO3)C1=O (stereo not given),34*,23*,-1,20,-20,-20
SMILES,OXTR ag,V1R ag counter,OX1R antag-1,CHO parental Ca,OXTR potentiate,OX1R antag-2
COc1cccc(NC(=O)CS(=O)(=O)c2cccc3nsnc23)c1,1,0,53,-6,-7,-21
CN(C1=C(NC(=O)c2ccccc2)C(=O)c2ccccc2C1=O)C1CCS(=O)(=O)C1 (stereo not given),0,0,85*,-10,1,-19
O=C(CNC(=O)c1cccs1)OCC(=O)c1ccc([N+](=O)[O-])cc1,0,1,34,-11,1,4
O=C(Cn1c(=O)oc2cc(S(=O)(=O)N3CCCC3)ccc21)NC1CCCc2ccccc21 (stereo not given),0,1,25,28*,-9,22
Cc1ccc(C)c(Sc2ccc(NC(=O)CCN3C(=O)NC4(CCCC4)C3=O)cc2)c1,4,9,11,63*,-10,60*
C=CCN1C(=O)C2(NNc3ccccc3O2)c2ccccc21 (stereo not given),5,7,7,32*,-4,30
CCCC(=O)N1CCN(c2ccc(NC(=O)c3cc4ccccc4o3)cc2Cl)CC1,5,6,91*,61*,-18,60*
CCCn1c(-c2cccs2)nc2nc3ccccc3nc21,-2,-1,64*,-25,-5,-30
CCOc1ccc(C(=O)/C=C/c2cn(CN3CCN(C)CC3)c3ccccc23)cc1,1,1,57*,-23,-6,14
COc1cc(NC(=O)c2cc(Cl)ccc2Cl)ccc1-c1cc2ccccc2oc1=O,2,2,14,-13,0,-16
COc1ccc(S(N)(=O)=O)cc1C(=O)NNC(=O)C1COc2ccccc2O1 (stereo not given),-1,0,4,4,-8,-9
Cn1cc(S(=O)(=O)NC[C@H]2O[C@@H](n3cnc4c(N)ncnc43)[C@H](O)[C@@H]2O)cn1,x,x,11,-8,x,0
Cc1cc(C)cc(NC(=O)Nc2ccc(-n3ccc(C(F)(F)F)n3)cc2)c1,4,5,54*,40*,-17,54*
Cc1noc(C)c1COC(=O)c1ccc2c(c1)OCO2,1,1,6,1,0,-5
